Reference: ChEMBL document CHEMBL1212810, “Carbon metabolism-mediated myogenic differentiation” (Nat Chem Biol, 2010)
Calls of active or inactive are those of the source. The rule behind the calls is not given here.

What was measured:
Assay type in all cases: functional, cell-based
[1] = test system: C2C12; assay: Inhibition of serum withdrawal-induced cell differentiation in mouse C2C12 cells assessed as myosin heavy chain expression
[2] = test system: C2C12; assay: Induction of cell differentiation in mouse C2C12 cells assessed as myosin heavy chain expression at 1 uM
Outline: (§1)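 Mouse C2C12 myoblasts were treated with statin. Differentiation was read as myosin heavy chain expression by immunofluorescence.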

[3] = test system: RD; assay: Induction of cell differentiation of human RD cells assessed as troponin expression after 4 days by immunofluorescence method
Outline: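 Human RD embryonal rhabdomyosarcoma cells were treated in normal growth medium for four days, then scored for differentiation.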

[4] = test system: RD; assay: Inhibition of anchorage-independent growth in human RD cells at 10 uM
Outline: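 Human RD embryonal rhabdomyosarcoma cells were treated and scored for anchorage-independent growth on soft agar.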

[5] = test system: C2C12; assay: Inhibition of shATP citrate lyase-induced cell differentiation in mouse C2C12 assessed as myosin heavy chain expression at 100 nM
[6] = test system: C2C12; assay: Induction of cell differentiation in mouse C2C12 cells assessed as myosin heavy chain expression at 10 uM; outline: as §1
[7] = test system: C2C12; assay: Induction of cell differentiation in mouse C2C12 cells assessed as myosin heavy chain expression at 10 uM in presence of 250 uM cholesterol
[8] = test system: C2C12; assay: Induction of cell differentiation in mouse C2C12 cells assessed as myosin heavy chain expression at 5 uM; outline: as §1

Structure (SMILES): CC(C)CCC[C@@H](C)[C@H]1CC[C@H]2[C@@H]3CC=C4C[C@@H](O)CC[C@]4(C)[C@H]3CC[C@]12C
- inhibition [1]: Active

Structure (SMILES): CC(C)n1c(/C=C/C(O)CC(O)CC(=O)O)c(-c2ccc(F)cc2)c2ccccc21 (centres undefined)
- Activity [2]: Active
- Activity [3]: Active
- inhibition [4]: Active

Structure (SMILES): CC(C)c1c(C(=O)Nc2ccccc2)c(-c2ccccc2)c(-c2ccc(F)cc2)n1CC[C@@H](O)C[C@@H](O)CC(=O)O
- Activity [2]: Active

Structure (SMILES): CC(/C=C/C(=O)NO)=C\[C@@H](C)C(=O)c1ccc(N(C)C)cc1
- inhibition [5]: Active

Structure (SMILES): CC[C@H](C)C(=O)O[C@H]1C[C@H](O)C=C2C=C[C@H](C)[C@H](CC[C@@H](O)C[C@@H](O)CC(=O)O)[C@H]21
- Activity [6]: Active
- Activity [7]: Active
- Activity [8]: Active
